Lung fibro prol: blocks proliferation of human lung fibroblasts; LL 47 human lung fibroblast viability, ATP luminescence; active compounds read low; AID 719; 85,000 tested, 1.1% active; viability, % at 10 µM;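 active = viability at or below 50% in the single dose screen; inactive = viability above 50%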;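 also: compound exposure lasted 72 h before the ATP readout; 100% = median luminescence of untreated cell-only wells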
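test system = LL 47 human lung fibroblasts | amount = 1,150 fibroblasts seeded per well | medium = 15% FBS in IMEM | times = overnight cell rest, 72 h compound treatment at 37 °C | measured by = CellTiter-Glo luminescence measuring cellular ATP | read-out = viability percentage against median untreated-cell control | benchmarks = cell-only wells, no compound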
H69AR growth 86K: growth inhibitors of human H69AR lung tumor cells; AID 598; H69AR lung tumor viability, ATP luminescence, 72 h; active compounds read low; 85,000 tested, 6% active; viability, % at 10 µM;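 active = viability at or below 40%; inactive = viability above 40%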;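 also: multidrug resistant small cell line overexpressing MRP-1 efflux transporter; 100% = mean luminescence of untreated control wells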
HCT116 PTEN-null: PTEN-deleted cell growth suppression; viability, % at 10 µM; 140,000 tested, 1.2% active; HCT116 PTEN-null viability, CellTiter-Glo, 60 h; active compounds read low; AID 827;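 active = viability at or below a set limit, 4 SD under the median of all tested compounds, cut at about 3.7% in these data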;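 also: PTEN knockout HCT116 line with beta catenin targeted HCT116 as companion control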
HUVEC inhibit: human endothelial cell proliferation inhibition | viability, % at 10 µM (by protocol) | AID 648 | 86,000 tested, 1.1% active | HUVEC proliferation, CellTiter-Glo luminescence, 72 h; active compounds read low;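 active = viability at or below 30%; inactive = viability above 30%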;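 also: 100% = median luminescence of DMSO-only cell control wells on each plate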
bCat KO growth: beta-catenin-lacking colon tumor cell growth suppression. viability, % at 10 µM. 140,000 tested, 1.5% active. HCT116 beta-catenin knockout viability, CellTiter-Glo, 60 h; active compounds read low;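 active = viability at or under a set limit, the compound median less 4 SD, cut at about 6% in these data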;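 also: 0% = Hyamine 1622 control at 20 µM and 100% = untreated cell control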
* = called active by the depositor; nt = no result given. This excerpt belongs to a sample that is enriched for hits.

SMILES	Lung fibro prol	H69AR growth 86K	HCT116 PTEN-null	HUVEC inhibit	bCat KO growth
O=C(Nc1ccccc1F)c1ccc(CSc2ccccc2)o1	nt	nt	95.5	nt	94.5
O=C(Nc1ccccc1-c1ccccc1)c1ccc(NC(=O)c2ccco2)cc1	90.7	81.4	87.3	83.8	93.6
COc1cc2c(cc1OC)CN(c1nc(CN3CCOCC3)nc3sc4c(c13)CCCC4)CC2	nt	nt	3.1*	nt	29.7
COc1ccc(-c2[nH]ncc2-c2ccc(Cl)cc2)c(O)c1	88.0	14.3*	71.7	51.8	89.4
CCC(=O)NC(c1cccs1)c1cc([N+](=O)[O-])c2cccnc2c1O (configuration not stated)	nt	nt	5.5	nt	3.0*
COC(=O)c1cccc(NS(=O)(=O)c2cccs2)c1C	92.1	105.4	85.5	92.4	84.0
Cc1ccc(C)c(Cn2c(=O)n(CCC(=O)NCc3ccco3)c(=O)c3ccccc32)c1	76.3	51.8	57.9	48.4	63.0
COc1ccc(NC(=O)NC23CC4(C)CC(C)(CC(C)(C4)C2)C3)cc1	nt	nt	28.3	nt	37.4
O=C(NCc1ccco1)c1ccc(Cn2c(=O)c3ccccc3n(Cc3cccc(Cl)c3)c2=O)cc1	68.1	30.9*	63.2	62.3	60.6
Cc1ccc(N=C(NOCc2ccc(Cl)cc2Cl)c2nonc2N)c(C)c1	82.9	65.8	53.6	91.8	42.4
CC1CCCN(Cc2c(O)ccc3c(=O)c(-c4nc5ccccc5s4)c(N)oc23)C1 (configuration not stated)	nt	nt	0.9*	nt	1.0*
Cc1ccc(Nc2nc(-c3ccc(S(=O)(=O)N4CCOCC4)cc3)cs2)cc1Cl	nt	nt	31.6	nt	30.6
O=C1C(Nc2ccccc2)=C/C(=N/S(=O)(=O)c2cccs2)c2ccccc21	nt	nt	1.7*	nt	2.0*
CN(C)S(=O)(=O)N1CCc2ccccc21	98.8	56.0	96.7	98.3	87.8
O=[N+]([O-])c1ccc(/C=N/n2c(CO)nc3ccccc32)s1	nt	nt	7.4	nt	11.8
Cc1onc(-c2ccccc2)c1C(=O)N/N=C/c1ccc([N+](=O)[O-])s1	nt	nt	2.6*	nt	2.9*
CCOc1ccc(N(CC(=O)Nc2cccc(OC)c2)S(=O)(=O)c2c(C)noc2C)cc1	89.3	71.7	56.4	88.0	52.8
COc1ccc(NS(=O)(=O)c2cc([N+](=O)[O-])ccc2N/N=C\c2c(C)[nH]c3ccccc23)cc1	nt	nt	3.8*	nt	13.9
CC1=C(C(=O)Nc2ccccc2)C(c2ccc(C)cc2)N=C(Nc2nc3ccccc3o2)N1 (configuration not stated)	nt	nt	3.6*	nt	6.7
CSc1ccc(/C=N/NC(=O)c2cccc(O)c2)cc1	nt	nt	46.5	nt	37.3
CC1Cc2ccccc2N1C(=O)c1cc2c(=O)n3ccccc3nc2n1C (configuration not stated)	92.2	12.8*	41.5	52.2	61.3
c1ccc2c(-c3nnc(SCc4cn5ccccc5n4)o3)c[nH]c2c1	119.5	63.0	104.5	89.4	95.4
O=C(Nc1ccc2nc(-c3cccs3)[nH]c2c1)c1ccco1	101.8	71.1	95.9	113.2	85.8
O=C(NCCN1CCOCC1)NC1(C(F)(F)F)Oc2ccc(Cl)cc2O1 (configuration not stated)	nt	nt	30.8	nt	24.0
N#Cc1cc2c(nc1SCC(=O)Nc1sc3c(c1C#N)CCC3)CCCCCC2	75.2	10.6*	52.1	76.6	50.4
SMILES	Lung fibro prol	H69AR growth 86K	HCT116 PTEN-null	HUVEC inhibit	bCat KO growth
COc1cccc(Oc2cn[nH]c2-c2ccc(OC)cc2O)c1	94.1	8.1*	88.0	50.9	94.0
COc1ccc(S(=O)(=O)N2CCOCC2)cc1C(=O)Nc1cc(C)on1	108.9	88.0	100.3	108.1	101.4
CCN(CC)S(=O)(=O)c1cccc(C(=O)NC(C(=O)Nc2nnc(C)s2)C(C)C)c1 (configuration not stated)	90.3	96.9	92.6	93.9	92.5
Cc1ccc2[nH]c(C)c(CCNC(=O)c3cc4cc([N+](=O)[O-])ccc4oc3=O)c2c1	nt	nt	57.3	nt	58.9
CCOC(=O)c1c(C(F)(F)C(F)(F)C(F)(F)C(F)(F)F)n[nH]c1C	99.2	64.9	71.7	105.0	87.2
CC(C)(C)N(NC(=O)Nc1ccc(Cl)c(Cl)c1)C(=O)c1ccccc1	nt	nt	3.4*	nt	8.6
O=C(N/N=C/c1ccc2c(c1)OCO2)c1sc2cc(Cl)ccc2c1Cl	nt	nt	2.1*	nt	6.4
FC(F)(F)c1cc(C(F)(F)F)c2ccc(N3CCN(c4ccc(Cl)cc4)CC3)nc2n1	nt	nt	71.2	nt	73.8
Cc1ccccc1-n1nnnc1Sc1nnnn1-c1ccccc1	21.4*	2.7*	1.3*	28.3*	2.0*
Cc1ccc(-c2cc(NC(=O)CCl)n(-c3ccccc3)n2)cc1	3.3*	0.9*	2.0*	9.6*	2.6*
O=C(Cc1ccccc1)NNC(=O)c1cnccn1	nt	nt	98.9	nt	97.4
CCOC(=O)c1sc(Nc2nc3c(OC)cccc3s2)nc1C	nt	nt	27.0	nt	29.0
CCOc1ccccc1C(=O)N1CCN(C(c2ccccc2)c2ccccc2)CC1	nt	nt	68.6	nt	72.4
COC(=O)c1ccc(C(=O)OC)c(NC(=O)CN2CCN(c3ccc(OC)cc3)CC2)c1	95.3	83.8	93.0	98.1	92.9
c1ccc(CCN2CCN(c3ncnc4c3cnn4-c3ccccc3)CC2)cc1	97.7	34.3*	80.0	59.5	85.8
Cc1csc(Nc2ccccc2C(F)(F)F)n1	93.9	105.9	87.5	91.8	80.7
O=C(Nc1ccccc1-c1ccccc1)C12CC3CC(CC(C3)C1)C2	nt	nt	68.2	nt	80.0
COc1ccc2nc(NC(=O)CSC3=NCCS3)sc2c1	94.5	43.3	78.2	29.8*	72.9
N=c1c(S(=O)(=O)c2ccccc2)cc2c(=O)n3ccccc3nc2n1Cc1ccco1	75.7	10.9*	4.2	87.4	6.6
COc1ccc(-n2ncc3c(SCC(=O)N4CCN(c5ccccc5OC)CC4)ncnc32)cc1	95.6	23.3*	43.2	58.2	60.1
CCOC(=O)c1cnc(-n2nc(C)cc2C)nc1Nc1ccc(N(C)C)cc1	30.0*	3.0*	10.2	56.3	9.8
O=C(NCc1cccnc1)NC1(C(F)(F)F)Oc2ccccc2O1	87.6	27.6*	69.3	69.0	72.5
CN(C)c1ccc(N=Nc2ccccc2C(=O)OCC(=O)N(C)c2ccccc2)cc1	nt	nt	90.8	nt	60.0
CCC(=O)Nc1nonc1-c1nc2ccccc2n1Cc1cccc2ccccc12	50.9	23.6*	13.2	51.5	13.4
COc1ccc(-n2nc(C(=O)NCC(=O)NCc3ccc(F)cc3)c3ccccc3c2=O)c(OC)c1	nt	nt	88.9	nt	84.0
CCOC(=O)c1c(C)[nH]c(C(=O)OCC(=O)Nc2cc(C)c(Cl)cc2OC)c1C	nt	nt	1.5*	nt	1.6*
COC(=O)Cc1cc(=O)[nH]c(/N=C(/NC(=O)c2ccccc2)Nc2ccccc2C)n1	94.7	82.3	nt	67.8	nt
O=C(c1cc(-c2cccc(O)c2)on1)N1CCN(C(c2ccccc2)c2ccccc2)CC1	84.5	5.2*	41.2	79.7	42.9
CCCc1cc(O)c2c(C)cc(=O)oc2c1	87.1	84.4	96.4	77.8	104.7
COc1cccc(NC(=O)NC2(C(F)(F)F)Oc3ccccc3O2)c1	89.3	23.2*	59.0	97.8	51.9

Compound activity (PubChem BioAssay)
